Measurements: the RNAGym collection of RNA variant scans (doi:10.1126/science.aae0568)
Fewer inactive variants are shown than the library holds.

B1: tRNA (parent)
chain: GUUCCGUUGGCGUAAUGGUAACGCGUCUCCCUCCUAAGGAGAAGACUGCGGGUUCGAGUCCCGUACGGAACG

Variants of: B1
Assay: yeast fitness relative to wild type (ratio to wild type); higher = fitter; tRNA-Arg(CCU), competitive growth, 37 C, YPD
Outline: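 Start and end populations of a pooled competition were compared by 100-nucleotide paired-end sequencing of gene amplicons. The Saccharomyces cerevisiae strains carried tRNA-Arg(CCU) gene variants at the native genomic locus, synthesised with a 3% per-site mutation rate at 69 sites, and competed in YPD at 37°C for 24 hours in six parallel replicates. Darwinian fitness relative to wild type was based on the change in genotype frequencies. Genotypes required ≥ 100 starting reads, and estimates < 0.5 were set to 0.5.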

Compared with G17A A43U, G17A A43C is lower in yeast fitness: 0.81 for the first, 0.698 for the second.

First: G17A A43G
Second: G17A G67C
The yeast fitness of the first is lower: 0.735 for the first, 0.834 for the second.

Compared with G17A G67U, G17A G67A is lower in yeast fitness: 0.808 for the first, 0.743 for the second.

Going from G17A C31G G44C A69U to G17A C24G C27G A69C, the yeast fitness falls from 0.528 to at most 0.5.

G17A G41U A57C and G17A C34U A42U G51C C66U cannot be ordered by yeast fitness: at most 0.5 for the first, at most 0.5 for the second.

First: U16G U26G U54G
Second: G17A U26G G51A
The yeast fitness of the first is higher: 0.743 for the first, at most 0.5 for the second.

First: G17A C46G A70U
Second: G17A U19C C34A A40G C66U
The yeast fitness of the first is higher: 0.578 for the first, at most 0.5 for the second.

G17A C22A A45U C66U and U16G U53A U59A C66A cannot be ordered by yeast fitness: at most 0.5 for the first, at most 0.5 for the second.

G17A C22U A45G and G17A C46A A65G cannot be ordered by yeast fitness: at most 0.5 for the first, at most 0.5 for the second.

Going from G17A C30U C49U to G17A A57C, the yeast fitness rises from at most 0.5 to 0.581.

First: G17A A20G C27G A36C U53A
Second: G17A G23C U54A C61G
The yeast fitness of the first is higher: 0.639 for the first, at most 0.5 for the second.

Going from G17A A21G to G17A G41A C60G A65G, the yeast fitness falls from 0.765 to at most 0.5.

First: G17A A21C C29U G48A
Second: U16G G39A C61G
The yeast fitness of the first is higher: 0.652 for the first, at most 0.5 for the second.

U16G U26G A36G G67U G68C and U16G C29G C33U G39A C49U cannot be ordered by yeast fitness: at most 0.5 for the first, at most 0.5 for the second.

Going from G17A C31A U32A A57G to G17A G25C G39A, the yeast fitness falls from 0.545 to at most 0.5.

Compared with G17A C22G, G17A C22A is lower in yeast fitness: 0.837 for the first, 0.645 for the second.

Compared with G17A C66U, U16G C55U G67C is lower in yeast fitness: 0.725 for the first, at most 0.5 for the second.

First: G17A U26A C62U
Second: U16G C46U A69C
The yeast fitness of the first is lower: 0.614 for the first, 1.07 for the second.

First: U16G C24U C49G G63C
Second: U16G C27A C31G A42G C61A
The yeast fitness of the first is lower: at most 0.5 for the first, 0.543 for the second.

U16G C24U C29G U35C G50A C62A and G17A G25C A40U G63A cannot be ordered by yeast fitness: at most 0.5 for the first, at most 0.5 for the second.

First: G17A G18A A20C A21G G50A C55G A69U
Second: G17A A42U A57U
The yeast fitness of the first is higher: 0.642 for the first, at most 0.5 for the second.

Compared with U16G A45G G67C, G17A C31U C66A is lower in yeast fitness: 0.63 for the first, at most 0.5 for the second.

U16G A37U U47A G52U and G17A C29A G67C A69U cannot be ordered by yeast fitness: at most 0.5 for the first, at most 0.5 for the second.

U16G A45U G50A C66U and G17A A43G A45G G48A C62G cannot be ordered by yeast fitness: at most 0.5 for the first, at most 0.5 for the second.

G17A G50A C61A and G17A A37C A65C cannot be ordered by yeast fitness: at most 0.5 for the first, at most 0.5 for the second.

First: U16G A43C
Second: U16G C31G A45U
The yeast fitness of the first is lower: 0.919 for the first, 0.974 for the second.

U16G C24U C29G U35C G50A C66U and G17A C24G C27G U59C A69U cannot be ordered by yeast fitness: at most 0.5 for the first, at most 0.5 for the second.

U16G U35A G51C C61U and U16G G39A A45C G67A cannot be ordered by yeast fitness: at most 0.5 for the first, at most 0.5 for the second.

G17A C31U U35C G56A A57G and U16G U26A C34U C62A cannot be ordered by yeast fitness: at most 0.5 for the first, at most 0.5 for the second.

Going from G17A A20G U28A U35A to G17A A40U A42C C49A C66A, the yeast fitness falls from 0.561 to at most 0.5.

First: G17A G56A
Second: G17A G38C A70C
The yeast fitness of the first is higher: 0.878 for the first, at most 0.5 for the second.

Compared with G17A C61U, U16G A43U G50C G67A is lower in yeast fitness: 0.924 for the first, at most 0.5 for the second.

G17A C29G A43G G68C and G17A G18A A42C C61U cannot be ordered by yeast fitness: at most 0.5 for the first, at most 0.5 for the second.

G17A A21G G23A C27G A37U G44A C49U and G17A C27G C31A cannot be ordered by yeast fitness: at most 0.5 for the first, at most 0.5 for the second.

G17A G18C A20G G39C and G17A G44A A70C cannot be ordered by yeast fitness: at most 0.5 for the first, at most 0.5 for the second.

G17A C34A C62G and U16G U35A A45C G52A cannot be ordered by yeast fitness: at most 0.5 for the first, at most 0.5 for the second.

Going from G17A A21C U32C to G17A G52C, the yeast fitness rises from at most 0.5 to 0.65.

Going from U16G U47A to G17A C27G C29G A43G, the yeast fitness falls from 0.781 to 0.561.

First: U16G U54A C55U C66A
Second: G17A U19A G23A C34U
The yeast fitness of the first is higher: 0.58 for the first, at most 0.5 for the second.

Compared with U16G C22G G67C, U16G C22U A37U G50C is lower in yeast fitness: 0.709 for the first, at most 0.5 for the second.

G17A U32A C49U C62A G67C and G17A G18C G39C A69U cannot be ordered by yeast fitness: at most 0.5 for the first, at most 0.5 for the second.

First: G17A C27G G67A
Second: U16G A42U C62A A70C
The yeast fitness of the first is higher: 0.573 for the first, at most 0.5 for the second.

U16G C24U G44A C46G and G17A C24U C46U C60A cannot be ordered by yeast fitness: at most 0.5 for the first, at most 0.5 for the second.

G17A C22G C27A C62G and G17A U32C U54C C60G cannot be ordered by yeast fitness: at most 0.5 for the first, at most 0.5 for the second.

First: G17A A42C
Second: U16G U19G C33U A40C G41A A43C C61G
The yeast fitness of the first is higher: 0.645 for the first, at most 0.5 for the second.

Going from G17A A40U G48A to G17A A20G C31U U35C A57G, the yeast fitness rises from at most 0.5 to 0.573.

G17A A36U C49U C62U and G17A G48A A57G cannot be ordered by yeast fitness: at most 0.5 for the first, at most 0.5 for the second.

First: U16G U28C G51A C55G
Second: U16G G56U
The yeast fitness of the first is lower: at most 0.5 for the first, 0.706 for the second.

First: U16G C30U
Second: G17A A43C C49U U54A G56C A65U A70C
The yeast fitness of the first is higher: 0.777 for the first, 0.565 for the second.

Going from G17A G51A G56C G58C to G17A G58A C61U, the yeast fitness rises from at most 0.5 to 0.59.

U16G U32G C46U and G17A C22A A45U A70U cannot be ordered by yeast fitness: at most 0.5 for the first, at most 0.5 for the second.

First: U16G U54C
Second: G17A A40U G58C
The yeast fitness of the first is higher: 0.704 for the first, 0.672 for the second.

Going from G17A C22U C66U to U16G C31U A42U G56C, the yeast fitness falls from 0.589 to at most 0.5.

U16G C24G C27A and U16G G18A A21U A40C G58C A65C C66G cannot be ordered by yeast fitness: at most 0.5 for the first, at most 0.5 for the second.

Compared with G17A A36C, G17A G50A is higher in yeast fitness: 0.558 for the first, 0.833 for the second.

Compared with G17A A45U G52A C61U, U16G A70G is higher in yeast fitness: at most 0.5 for the first, 1.03 for the second.

First: U16G A70C
Second: G17A C49U C62A
The yeast fitness of the first is higher: 0.911 for the first, at most 0.5 for the second.

First: G17A A20G A57C
Second: G17A G18A U26C A42C C55U
The yeast fitness of the first is higher: 0.558 for the first, at most 0.5 for the second.

Going from G17A G18C G39C to G17A C27G G39C, the yeast fitness falls from 0.588 to at most 0.5.

First: U16G C34U C60A A70C
Second: G17A G58C C62U
The yeast fitness of the first is lower: at most 0.5 for the first, 0.543 for the second.

U16G A57G C66U A69U and G17A C24A C30U G41A A45C G58C cannot be ordered by yeast fitness: at most 0.5 for the first, at most 0.5 for the second.

First: U16G A40C
Second: G17A C24U C30U C46A
The yeast fitness of the first is higher: 0.761 for the first, at most 0.5 for the second.

U16G U47A G52A and G17A C34A C66A cannot be ordered by yeast fitness: at most 0.5 for the first, at most 0.5 for the second.

First: U16G G23C G48A C61A C66U
Second: G17A C30U G63C A65C
The yeast fitness of the first is higher: 0.54 for the first, 0.529 for the second.

G17A G38C A45U C66U and G17A G25C A40U C66G cannot be ordered by yeast fitness: at most 0.5 for the first, at most 0.5 for the second.

Going from G17A C49A U54A to G17A A21G C22A A40U C61U, the yeast fitness falls from 0.614 to at most 0.5.

First: U16G C30A A65G
Second: G17A A57C G63A G67A
The yeast fitness of the first is higher: 0.564 for the first, at most 0.5 for the second.

G17A G18A A42C C55U G63C and G17A G50C C60A cannot be ordered by yeast fitness: at most 0.5 for the first, at most 0.5 for the second.

G17A C34G A65U and G17A A45C G63C C66U cannot be ordered by yeast fitness: at most 0.5 for the first, at most 0.5 for the second.

Compared with G17A G48A, G17A G48C is lower in yeast fitness: 0.951 for the first, 0.827 for the second.

U16G C31G A65C and G17A C22U A37C C55U cannot be ordered by yeast fitness: at most 0.5 for the first, at most 0.5 for the second.

Compared with U16G U26G A36G, G17A G41C is higher in yeast fitness: 0.58 for the first, 0.816 for the second.

Going from U16G C27G U54C to G17A G48C G56C, the yeast fitness falls from 0.633 to 0.575.

G17A A20G C34A A40G C66U and G17A C49G U53C cannot be ordered by yeast fitness: at most 0.5 for the first, at most 0.5 for the second.

Compared with G17A C33U U59G, U16G G68U is higher in yeast fitness: 0.501 for the first, 0.853 for the second.

First: G17A A42U A57U C61G
Second: G17A C30G A45G
The yeast fitness of the first is higher: 0.591 for the first, 0.584 for the second.

Compared with G17A A21U C34G G38C G56C, U16G C55U is higher in yeast fitness: at most 0.5 for the first, 0.817 for the second.

Compared with U16G C55G, U16G U26C C49G is lower in yeast fitness: 0.544 for the first, at most 0.5 for the second.

G17A U32A A43G G67C and U16G C22G A43G C46G G56C A69G cannot be ordered by yeast fitness: at most 0.5 for the first, at most 0.5 for the second.

First: G17A C34A A40G C66U
Second: G17A C29U C49A C62U
The yeast fitness of the first is higher: 0.524 for the first, at most 0.5 for the second.

G17A C29U C33U C60G A65G and G17A A42C A65G cannot be ordered by yeast fitness: at most 0.5 for the first, at most 0.5 for the second.

Going from G17A U26C U53G to G17A U19A C30U A37U G67A, the yeast fitness falls from 0.566 to at most 0.5.

Compared with G17A C46U G51C, G17A C30U is higher in yeast fitness: 0.647 for the first, 0.82 for the second.

Variant G17A U26C U28C A42C C66U has a yeast fitness of at most 0.5.
